Measurements reported in ChEMBL document CHEMBL1125087, “Synthesis and biological activity of new HMG-CoA reductase inhibitors. 1. Lactones of pyridine- and pyrimidine-substituted 3,5-dihydroxy-6-heptenoic (-heptanoic) acids” (J Med Chem, 1990).

Columns and labels:
[1] = target: T1, 3-hydroxy-3-methylglutaryl-coenzyme A reductase (Homo sapiens) (UniProt P04035); experiment: Relative inhibition of HMG-CoA reductase compared to Mevinolin.
T1 sequence (whole entry): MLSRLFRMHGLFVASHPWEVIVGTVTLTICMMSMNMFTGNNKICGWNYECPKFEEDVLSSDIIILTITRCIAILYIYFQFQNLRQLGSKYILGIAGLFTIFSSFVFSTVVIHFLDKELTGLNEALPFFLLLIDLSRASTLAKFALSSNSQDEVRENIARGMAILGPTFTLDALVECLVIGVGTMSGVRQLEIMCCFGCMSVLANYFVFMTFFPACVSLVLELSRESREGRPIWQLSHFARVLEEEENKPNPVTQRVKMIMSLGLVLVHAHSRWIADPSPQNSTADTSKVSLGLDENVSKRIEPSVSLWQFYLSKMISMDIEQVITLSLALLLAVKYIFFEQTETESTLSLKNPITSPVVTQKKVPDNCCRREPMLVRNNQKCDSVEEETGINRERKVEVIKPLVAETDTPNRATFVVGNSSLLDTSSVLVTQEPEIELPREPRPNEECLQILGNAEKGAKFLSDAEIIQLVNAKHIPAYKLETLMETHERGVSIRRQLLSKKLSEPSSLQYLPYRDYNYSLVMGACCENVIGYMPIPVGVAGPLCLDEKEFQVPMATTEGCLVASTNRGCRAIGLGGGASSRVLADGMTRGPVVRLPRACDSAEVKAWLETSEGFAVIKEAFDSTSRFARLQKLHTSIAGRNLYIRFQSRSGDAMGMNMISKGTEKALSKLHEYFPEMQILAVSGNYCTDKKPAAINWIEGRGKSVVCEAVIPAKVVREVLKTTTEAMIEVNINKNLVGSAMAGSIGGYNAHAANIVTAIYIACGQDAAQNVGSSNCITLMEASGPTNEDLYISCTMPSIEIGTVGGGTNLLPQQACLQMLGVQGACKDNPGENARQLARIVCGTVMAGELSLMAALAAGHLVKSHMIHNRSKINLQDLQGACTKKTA

[2] = target: T2, 3-hydroxy-3-methylglutaryl-coenzyme A reductase (Rattus norvegicus, UniProt P51639); experiment: In vitro inhibition of rat liver HMG-CoA reductase
T2 sequence (P51639 whole entry): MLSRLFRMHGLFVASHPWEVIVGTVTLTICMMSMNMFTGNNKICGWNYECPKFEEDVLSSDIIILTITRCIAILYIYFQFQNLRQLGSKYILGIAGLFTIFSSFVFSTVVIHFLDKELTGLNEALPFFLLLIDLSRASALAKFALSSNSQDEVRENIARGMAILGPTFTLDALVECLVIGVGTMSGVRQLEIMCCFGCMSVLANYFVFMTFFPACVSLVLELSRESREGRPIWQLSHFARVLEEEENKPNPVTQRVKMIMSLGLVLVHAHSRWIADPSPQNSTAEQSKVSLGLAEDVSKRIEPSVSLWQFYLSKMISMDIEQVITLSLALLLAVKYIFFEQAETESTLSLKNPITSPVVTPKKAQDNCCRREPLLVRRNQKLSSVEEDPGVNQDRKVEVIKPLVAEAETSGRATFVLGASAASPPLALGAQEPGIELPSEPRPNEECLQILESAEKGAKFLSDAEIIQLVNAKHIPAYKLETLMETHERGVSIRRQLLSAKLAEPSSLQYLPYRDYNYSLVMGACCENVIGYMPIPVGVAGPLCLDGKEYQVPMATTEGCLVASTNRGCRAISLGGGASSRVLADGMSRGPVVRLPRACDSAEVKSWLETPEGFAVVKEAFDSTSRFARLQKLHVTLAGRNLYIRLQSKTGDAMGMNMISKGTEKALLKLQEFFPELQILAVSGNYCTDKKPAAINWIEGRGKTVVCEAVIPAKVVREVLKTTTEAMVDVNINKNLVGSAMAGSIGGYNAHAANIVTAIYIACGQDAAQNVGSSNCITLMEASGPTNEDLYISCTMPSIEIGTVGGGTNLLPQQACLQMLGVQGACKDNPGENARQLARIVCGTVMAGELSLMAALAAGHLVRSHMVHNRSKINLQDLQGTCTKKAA
How it was run: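 Partially purified soluble HMG-CoA reductase from rat liver microsomes. Medium: 6 mM Tris, 2.5 mM EDTA, 2.5 mM DTT, 50 mM NADP, 50 mM glucose 6-phosphate, glucose-6-phosphate dehydrogenase, and 0.91 mM HMG-CoA with [14C]HMG-CoA. Lactones were opened with 1 equiv KOH to potassium dihydroxy carboxylates and tested at multiple concentrations. Incubated at 37 °C for 20 min, then stopped with HClO4. Run in triplicate; IC50 read from a %-inhibition-versus-concentration plot.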

[3] = target: T3, 3-hydroxy-3-methylglutaryl-coenzyme A reductase (Homo sapiens, UniProt P04035); experiment: Inhibition of cellular HMG-CoA reductase in cultures of human HEP G2 cells, determined by decreased incorporation of sodium [14C]acetate into cholesterol.; assay type: cell-based, HepG2
T3 sequence (P04035 whole entry): T1 sequence (whole entry)
How it was run: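 They were preincubated for 1 h with compound at three concentrations, or with solvent as control, then labeled with [14C]sodium acetate for 3 h. [3H]cholesterol served as internal standard. Cells were saponified, lipids extracted with chloroform/methanol 2:1, and cholesterol isolated by TLC. IC50 came from the treated/control [14C]cholesterol ratio plotted against concentration.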

Row | Structure (SMILES) | Relative potency [1] | IC50 [2] [nM] | IC50 [3] [nM]
1 | CC(C)c1nc(-c2ccc(F)cc2)nc(-c2ccc(F)cc2)c1/C=C/[C@@H]1C[C@@H](O)CC(=O)O1 | 2.78 | 1 | 18
2 | Cc1cc(C)cc(-c2cc(-c3ccc(F)cc3)c(/C=C/[C@@H]3C[C@@H](O)CC(=O)O3)c(C(C)C)n2)c1 | – | 8 | –
3 | CC(C)c1nc(-c2ccccc2)cc(-c2ccc(F)cc2)c1/C=C/[C@@H]1C[C@@H](O)CC(=O)O1 [GLENVASTATIN] | 10 | 3 | 5
4 | Cc1nc(C)c(/C=C/[C@@H]2C[C@@H](O)CC(=O)O2)c(-c2ccc(Cl)cc2)n1 | – | 600 | –
5 | CCc1nc(-c2ccccc2)cc(-c2ccc(F)cc2)c1/C=C/[C@@H]1C[C@@H](O)CC(=O)O1 | – | 40 | –
6 | Cc1nc(-c2ccccc2)cc(-c2ccc(F)cc2)c1/C=C\[C@@H]1C[C@@H](O)CC(=O)O1 | 0.08 | 100 | 5000
7 | CC(C)c1nc(C(C)(C)C)cc(-c2ccc(F)cc2)c1/C=C/[C@@H]1C[C@@H](O)CC(=O)O1 | 2.5 | 1 | 20
8 | CC(C)c1nc(-c2ccccc2)cc(-c2ccc(F)cc2)c1CCC1C[C@@H](O)CC(=O)O1 (some centres undefined) | 0.14 | 19 | 370
9 | Cc1nc(C)c(CCC2C[C@@H](O)CC(=O)O2)c(-c2ccc(F)cc2)n1 (some centres undefined) | – | 1000 | –
10 | Cc1nc(-c2ccccc2)cc(-c2ccc(F)cc2)c1/C=C/[C@@H]1C[C@@H](O)CC(=O)O1 | 0.56 | 38 | 90
11 | CC(C)c1nc(-c2ccccc2)nc(-c2ccc(F)cc2)c1/C=C/[C@@H]1C[C@@H](O)CC(=O)O1 | 10 | 3 | 5
12 | CC(C)c1cc(-c2ccc(F)cc2)c(/C=C/[C@@H]2C[C@@H](O)CC(=O)O2)c(C(C)C)n1 | – | 3 | –
13 | CC(C)c1cc(-c2ccccc2)nc(-c2ccc(F)cc2)c1/C=C/[C@@H]1C[C@@H](O)CC(=O)O1 | 5 | 4 | 10
14 | Cc1cc(-c2ccc(Cl)cc2)c(/C=C/[C@@H]2C[C@@H](O)CC(=O)O2)c(C)n1 | – | 94 | –
15 | CC(C)c1nc(-c2ccccc2)cc(-c2ccc(C(F)(F)F)cc2)c1/C=C/[C@@H]1C[C@@H](O)CC(=O)O1 | – | 36 | –
16 | Cc1nc(C)c(/C=C/[C@@H]2C[C@@H](O)CC(=O)O2)c(-c2ccc(F)cc2)n1 | – | 500 | –
17 | Cc1cc(-c2ccc(F)cc2)c(/C=C/[C@@H]2C[C@@H](O)CC(=O)O2)c(C)n1 | 0.03 | 260 | 2000
18 | Cc1nc(C)c(/C=C\[C@@H]2C[C@@H](O)CC(=O)O2)c(-c2ccc(Cl)cc2)n1 | – | > 1000 | –
19 | CC[C@H](C)C(=O)O[C@H]1C[C@@H](C)C=C2C=C[C@H](C)[C@H](CC[C@@H]3C[C@@H](O)CC(=O)O3)[C@H]21 [LOVASTATIN] | – | 8 | –
20 | Cc1cc(-c2ccc(F)cc2)c(/C=C/[C@@H]2C[C@@H](O)CC(=O)O2)c(C(C)C)n1 | 1 | 9 | 50
21 | CC(C)c1nc(-c2ccc(F)cc2)c(/C=C/[C@@H]2C[C@@H](O)CC(=O)O2)c(C(C)C)n1 | 10.4 | 3 | 4.8
22 | CC(C)c1nc(C2CCCCC2)cc(-c2ccc(F)cc2)c1/C=C/[C@@H]1C[C@@H](O)CC(=O)O1 | 5.26 | 4 | 9.5
23 | CC(C)c1nc(-c2ccc(F)cc2)cc(-c2ccc(F)cc2)c1/C=C/[C@@H]1C[C@@H](O)CC(=O)O1 | 6.67 | 2 | 7.5
24 | CC(C)(C)c1nc(-c2ccccc2)cc(-c2ccc(F)cc2)c1/C=C/[C@@H]1C[C@@H](O)CC(=O)O1 | – | 18 | –
25 | CC(C)c1nc(C2CCCCC2)nc(-c2ccc(F)cc2)c1/C=C/[C@@H]1C[C@@H](O)CC(=O)O1 | 1.92 | 1 | 26
26 | COc1ccc(-c2cc(-c3ccccc3)nc(C(C)C)c2/C=C/[C@@H]2C[C@@H](O)CC(=O)O2)cc1 | 0.33 | 13 | 150
27 | O=C1C[C@H](O)C[C@@H](/C=C/c2c(-c3ccc(F)cc3)cc(-c3ccccc3)nc2C2CCCCC2)O1 | > 0.01 | 30 | > 5000
28 | Cc1cc(-c2ccc(F)cc2)c(/C=C\[C@@H]2C[C@@H](O)CC(=O)O2)c(C)n1 | – | > 1000 | –
29 | CCc1nc(-c2ccccc2)cc(-c2ccc(F)cc2)c1CCC1C[C@@H](O)CC(=O)O1 (some centres undefined) | – | 3 | –
30 | Cc1ccc(C)c(-c2cc(-c3ccc(F)cc3)c(/C=C/[C@@H]3C[C@@H](O)CC(=O)O3)c(C(C)C)n2)c1 | 2.5 | 5 | 20
